Article PMC11019407 (RSC Advances, 2024)
Converted amounts (≈) assume the structure as drawn.

Key:
[1] = test system: C. albicans, T. mentagrophytes, T. rubrum, and M. gypseum; assay: Antifungal activity, paper disk diffusion, statements over all fungi; type: cell-based; conditions: all fungus
Outline: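 Fungi (C. albicans, T. mentagrophytes, T. rubrum, M. gypseum) were swabbed onto Potato Dextrose Agar plates. Inocula were prepared in LB broth for 24 h at 37 °C. 6 mm paper disks were loaded with 30 μL of test compound at 3.125–300 μM. Fluconazole (1 mg mL−1) was the standard.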

[2] = test system: NO production in RAW264.7 cells; assay: Inhibition of NO production in LPS-stimulated RAW264.7 cells; type: cell-based; conditions: Mus musculus, RAW264.7, read-out: IC50 of NO inhibition
Outline: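 RAW 264.7 cells were grown in DMEM with 2 mM L-glutamine, 10 mM HEPES, 1 mM sodium pyruvate and 10% FBS. Cells were seeded at 2 × 10^5 per well and incubated 3 days at 37 °C, 5% CO2. Nitric oxide was quantified with Griess reagent, L-NMMA served as positive control, and IC50 was reported.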

[3] = test system: E. coli, P. aeruginosa, MRSA, S. faecalis; assay: Antibacterial activity, paper disk diffusion, statements over several bacteria; type: cell-based; conditions: for inhibition in words: printed as E. coli, P. aeruginosa, and MRSA in the antifungal section
Outline: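 Bacteria (E. coli, P. aeruginosa, S. faecalis, MRSA) were grown in LB broth for 24 h at 37 °C, then swabbed evenly onto Mueller–Hinton agar. 6 mm paper disks received 30 μL of test compound at 3.125–300 μM. Ampicillin (1 mg mL−1) was the standard.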

α-glucosidase enzyme = α-glucosidase enzyme (Saccharomyces cerevisiae, UniProt P53341); assay: Alpha-glucosidase inhibition; type: biochemical
Chain of α-glucosidase enzyme (P53341 whole entry): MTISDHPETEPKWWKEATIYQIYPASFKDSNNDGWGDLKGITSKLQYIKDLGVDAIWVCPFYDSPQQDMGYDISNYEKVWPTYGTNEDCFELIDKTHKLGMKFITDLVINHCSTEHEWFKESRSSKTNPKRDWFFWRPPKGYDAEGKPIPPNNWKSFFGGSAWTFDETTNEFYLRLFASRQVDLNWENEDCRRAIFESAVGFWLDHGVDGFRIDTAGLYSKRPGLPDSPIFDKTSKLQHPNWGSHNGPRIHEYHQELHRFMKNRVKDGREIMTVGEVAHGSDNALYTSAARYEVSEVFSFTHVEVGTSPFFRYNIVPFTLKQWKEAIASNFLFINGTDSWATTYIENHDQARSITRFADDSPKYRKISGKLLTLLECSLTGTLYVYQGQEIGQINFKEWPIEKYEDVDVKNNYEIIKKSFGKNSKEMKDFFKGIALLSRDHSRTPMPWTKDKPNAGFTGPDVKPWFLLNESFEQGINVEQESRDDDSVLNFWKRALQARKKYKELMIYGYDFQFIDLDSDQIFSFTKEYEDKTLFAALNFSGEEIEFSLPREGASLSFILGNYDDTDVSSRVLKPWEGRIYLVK

`COC(=O)C1=CO[C@@H](O[C@@H]2O[C@H](CO)[C@@H](O)[C@H](O)[C@H]2O)[C@H]2[C@@H]1[C@H](O)C[C@]2(C)OC(C)=O` [Compound 3, barlerin] was tested, and the “antifungal inhibition in words” value [1] was “weak inhibitions or inactive”.
For `C[C@]1(OC(=O)/C=C/c2ccccc2)C[C@@H](O)[C@]2(O)C=CO[C@@H](O[C@@H]3O[C@H](CO)[C@@H](O)[C@H](O)[C@H]3O)[C@@H]21` [Compound 4, harpagoside], the IC50 [2] was 25.9 ± 3.32 µM and the “antifungal inhibition in words” value [1] was “weak inhibitions or inactive”.
With `O=C(O)c1c[nH]c2ccccc12` [Compound 6, indole-3-carboxylic acid] the inhibition in words [3] was “weak inhibitions or inactive”.
In the case of `C[C@H]1[C@H](C)CC[C@]2(C(=O)O)CC[C@]3(C)C(=CC[C@@H]4[C@@]5(C)CC[C@H](O)C(C)(C)[C@@H]5CC[C@]43C)[C@H]12` [Compound 7, ursolic acid], the IC50 [2] is reported as 18.2 ± 0.7 µM and the inhibition in words [3] is reported as “weak inhibitions or inactive”.
In the case of `C[C@@H]1CC[C@]2(C(=O)O)CC[C@]3(C)C(=CC[C@@H]4[C@@]5(C)CC[C@H](O)[C@@](C)(CO)[C@@H]5CC[C@]43C)[C@@H]2[C@]1(C)O` [Compound 9, rotundic acid], the “antifungal inhibition in words” value [1] is reported as “weak inhibitions or inactive”.
In the case of `C[C@@H]1O[C@@H](O[C@@H]2[C@@H](O)[C@H](OCCc3ccc(O)c(O)c3)O[C@H](CO)[C@H]2OC(=O)/C=C/c2ccc(O)c(O)c2)[C@H](O)[C@H](O)[C@H]1O` [Compound 12, verbacoside], the IC50 (α-glucosidase enzyme) is reported as 42.4 µM and the “antifungal inhibition in words” value [1] is reported as “weak inhibitions or inactive”.
`[H]/N=C(/NC)NCCC[C@H](N)C(=O)O` [L-NMMA, reference compound] gave an IC50 [2] of 41.3 µM.
Compound `CC1(C)S[C@@H]2[C@H](NC(=O)[C@H](N)c3ccccc3)C(=O)N2[C@H]1C(=O)O` [ampicillin, reference compound] has an MIC ([3]; read-out: MIC values against four bacteria) of 3.12 to 6.25 µM (≈ 1.09 to 2.18 µg/mL).
